Data as given in the EternaBench riboswitch data.

Test system: MS2 coat protein
Test: apparent Kd, MS2 coat protein; higher = weaker binding; RNA-MaP array
Procedure, shortened: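 Designs measured on fewer than 10 clusters were excluded from the data. The rest were RNAs transcribed from sequenced DNA templates on an Illumina sequencing chip and incubated at room temperature, with or without input ligand, with fluorescently labeled MS2 coat protein at 1.5 nM to 3 μM for 0.8–1.5 h at the lowest to 10–20 min at the highest concentrations. Apparent Kd is the median of the per-cluster binding-curve fits.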

[1] = designed as: OFF switch for flavin mononucleotide, no ligand
[2] = ligand present: flavin mononucleotide, designed as: OFF switch for flavin mononucleotide
[3] = designed as: ON switch for flavin mononucleotide, no ligand
[4] = ligand present: flavin mononucleotide, designed as: ON switch for flavin mononucleotide
[5] = designed as: ON switch for theophylline, no ligand
[6] = ligand present: theophylline, designed as: ON switch for theophylline

| Sequence | apparent Kd [1] | apparent Kd [2] | apparent Kd [3] | apparent Kd [4] | further results |
| --- | --- | --- | --- | --- | --- |
| AAAACUACAGAUACCUUAACAUGAGGAUCACCCAUGUGAGCUGAGGAUAUGUCCACGCUUUAAGGACAGAAGGCAGGAGCAUAG | 0.0252 µM | 0.0369 µM | – | – | – |
| AAAUUAAUCAGAGGAUAUAGACAUGAGGAUCACCCAUGUACCAAAAUCGCGAAGAAGGAUCCGUGCUAGAAGGCAGAAUACAUA | 0.0103 µM | 0.00865 µM | – | – | – |
| AACCACAUGAGGAUCACCCAUGUGACCGCUCGAGGACCGGUACGGCCGCCACUCGUGGAGGGACUUAUGCGUUAUCCGGGUAAAU | – | – | – | – | apparent Kd (designed as: ON switch for tryptophan, no ligand): 0.0194 µM; apparent Kd (ligand present: tryptophan, designed as: ON switch for tryptophan): 0.0226 µM |
| AACGGUGCGCGAGGAUAUCACGUACCAAGAGGAUGAGAAGGCGCGCGUACAGGUUGGUGAACAUGAGGAUCACCCAUGUGGUAC | 0.0995 µM | 0.0872 µM | – | – | – |
| AACGGUUUUUAGAAGGGCGUCAGGGACCUUGGACAUGAGGAUCACCCAUGUGUGCAGACACCUGCGCAGGAUAUAAGUUCUCUA | 0.0126 µM | 0.00953 µM | – | – | – |
| AAGCCACAUGAGGAUCACCCAUGUGAGGAUAUUCAUCUAGAUCAACAAGACACGGAUAGAAGAAGGCACGGUGG | 0.014 µM | 0.0295 µM | – | – | – |
| AAGGCUACGACCGAUACCAGUAGACGGCAUUCGUAGGAGAACAUGAGGAUCACCCAUGUCUACCCUUGGCAGCGGAAAAUACACU | – | – | – | – | apparent Kd (designed as: OFF switch for theophylline, no ligand): 0.0135 µM; apparent Kd (ligand present: theophylline, designed as: OFF switch for theophylline): 0.0398 µM |
| ACAGUACAUGAGGAUCACCCAUGUAGAAGAUGCUCAGGAUAUUGUGAGUCAGGUUAUGUACAAGAAGGGAGGCACG | – | – | 0.0254 µM | 0.0141 µM | – |
| ACAUCGAGGCGAGGAUAUAUGACAUGAGGAUCACCCAUGUCUGCGUGAUCGUCGAACAAAUGUUCAUAGAAGGCGCUAGAAAUG | 0.112 µM | 0.0206 µM | – | – | – |
| ACAUGAGGAUCACCCAUGUCGAAGCACGCGCCACCUUCAAGCAGAAGGAAGUGACAAGUACUAGCUUAGGAUAUGCUCAAAGGU | – | – | 0.0123 µM | 0.007 µM | – |
| ACCAUCAUUGUUAGGAUAUGUAGAGUACUGAGGCUACAGAAGGAACAUGAGGAUCACCCAUGUGUUUCGGUGUA | 0.031 µM | 0.126 µM | – | – | – |
| ACCCGAGAUACAGGAUAUGCGUCCGCGUGAGCCAUGGUUAAAGCACAUGAGGAUCACCCAUGUUGGCAGAAGGGAAUCUCAUGA | 0.0537 µM | 0.0193 µM | – | – | – |
| ACCGGCACCUAGGAUACCAGAUCCACAACAAACAUGAGGAUCACCCAUGUAUAAAGUGGUAUCCCUUGGCAGCCUGUGACAAUCG | – | – | – | – | apparent Kd [5]: 0.0165 µM; apparent Kd [6]: 0.0148 µM |
| ACCUCAAUGGAUGAUACCAGCUCAAGGACGAACAUGAGGAUCACCCAUGUGACGUGGUGUAGCCCUUGGCAGCAUACUGACACCU | – | – | – | – | apparent Kd [5]: 0.0394 µM; apparent Kd [6]: 0.0213 µM |
| ACUAAACAUGAGGAUCACCCAUGUAAUUGAAGCUAAGGAUAUCAGAAGAAUGGUGAUUCAUGAGAAGGAAGCGAUU | – | – | 0.0869 µM | 0.0586 µM | – |
| ACUCUAGAAUAGAAGGCCUGAGGAAGUAGUAAAGGAGGAUAUAUCAUACGAAAUUCACAUGAGGAUCACCCAUGUUGCGCAGAC | – | – | 0.0212 µM | 0.0124 µM | – |
| ACUGAGUAAGGAUAUCCAUCAUACUAACGACGCGGAAAGAAGGAGAAGGUACAUGAGGAUCACCCAUGUGAAAA | 0.0123 µM | 0.0111 µM | – | – | – |
| ACUGGUUCGGUUGUCACACAUGAGGAUCACCCAUGUAAGGUAGAGGAUAUCGCUCCGUCCUUCGGCGAGAAGGCUAUUCGACGC | 0.013 µM | 0.0103 µM | – | – | – |
| AGACAUGAGGAUCACCCAUGUUGCUGUACAGGAGUUAAAGUCUAGGAUAUUGGGUCAGAAAGCGACAAGAAGGAGACACGCCAG | – | – | 0.0112 µM | 0.00847 µM | – |
| AGACAUGGCGGAUAGGAUAUGUGGGCGUCUACAUGAGGAUCACCCAUGUUGCUCGGAUGCAAUCUACAGAAGGAUCGACCCAGUGC | – | – | 0.106 µM | 0.0161 µM | – |
| AGACUUAGACAAGGAUAUGGUGAGGCCACCUUACAUGAGGAUCACCCAUGUCUAGAGAUCCUGUGCCAGAAGGUGUAGUUGGAC | – | – | 0.312 µM | 0.0757 µM | – |
| AGGUCCGGAGAGAAGGCCGACUUUGUAAUACACGGAGGAUAUCUACCACAUGAGGAUCACCCAUGUCCACACCGCAAGUUGUAA | – | – | 0.015 µM | 0.0108 µM | – |
| AGGUUACGUGUGAGGAUAUUAAGAUAUUAAAUUUAUAAGAAGGCACAUGAGGAUCACCCAUGUAUGACUUCCCA | 0.00566 µM | 0.00677 µM | – | – | – |
| AGUGGUGGGAAGGAUAUCUUCCGGCGUUAGCCUAGAGAAGGUCCCACAUGAGGAUCACCCAUGUUGACAUCGGU | 0.373 µM | 0.183 µM | – | – | – |
| AGUUAACCGGGUGUUCUACAUGAGGAUCACCCAUGUACACUCAGAAGGCUCGAAUCUAGGGAUGGAGAGGAUAUGAAAACUGAU | 0.0215 µM | 0.0365 µM | – | – | – |
| AUACACAGAGUUAGGAUAUCUACAUAAAACAAAAUAGAGAAGGAACAUGAGGAUCACCCAUGUAAUGAUCAAAC | 0.00999 µM | 0.00945 µM | – | – | – |
